Activity calls are given as the source filed them. The rule behind the calls is not given here.
Legend:
[1] = Metabolic stability in Sprague-Dawley rat liver microsomes assessed as compound remaining at 60 mins in presence of NADPH regenerating system by HPLC method; format: ADME; details: read-out: Stability
Summary of the method: (§1)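 Test compound incubated with rat liver microsomes at 37 ℃ in buffer containing an NADPH regenerating system for the stated time. Remaining parent compound was quantified by HPLC.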

[2] = system: BJ; test: Cytotoxicity against human BJ cells assessed as growth inhibition after 48 hrs by MTT assay; format: cell-based
Summary of the method: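 Non-tumorigenic cells given 48 h compound exposure, and viability read by MTT. IC50 is mean ± SE from dose-response curves of at least three independent experiments. HUVECs were kept quiescent in endothelial cell medium with 0.5% fetal calf serum and no growth factor.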

[3] = system: A549; test: Induction of apoptosis in human A549 cells assessed as viable cells at 1 nM after 24 hrs by annexin V-FITC/propidium iodide staining-based flow cytometric method (reference value: 98.9%); format: functional; details: A549, 24 h, read-out: Activity
Summary of the method: (§2)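 A549 cells exposed 24 h or 48 h at indicated concentrations, then trypsinized, harvested and stained with Annexin V-FITC and PI; flow cytometry quadrants scored as necrotic (upper left), late apoptotic (upper right), live (bottom left) and early apoptotic (bottom right). Five independent experiments, representative shown.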

[4] = system: MCF7; test: Cytotoxicity against human MCF7 cells assessed as cell viability after 48 hrs by MTT assay; format: functional, cell-based; details: MCF7, 48 h
Summary of the method: (§3)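 Cancer cell lines treated with compound for 48 h, and viability read by MTT assay. IC50 given as mean ± SD from at least three independent experiments.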

[5] = system: A549; test: Induction of apoptosis in human A549 cells assessed as necrotic cells at 3 nM after 48 hrs by annexin V-FITC/propidium iodide staining-based flow cytometric method (reference value: 0.01%); format: functional; summary of the method: as §2
[6] = Metabolic stability in Sprague-Dawley rat liver microsomes assessed as compound remaining at 30 mins in presence of NADPH regenerating system by HPLC method; format: ADME; details: read-out: Stability; summary of the method: as §1
[7] = system: A549; test: Induction of apoptosis in human A549 cells assessed as late apoptotic cells at 3 nM after 48 hrs by annexin V-FITC/propidium iodide staining-based flow cytometric method (reference value: 0.01%); format: functional
[8] = system: A549; test: Induction of apoptosis in human A549 cells assessed as early apoptotic cells at 3 nM after 24 hrs by annexin V-FITC/propidium iodide staining-based flow cytometric method (reference value: 1.07%); format: functional
[9] = system: A549; test: Induction of apoptosis in human A549 cells assessed as late apoptotic cells at 10 nM after 48 hrs by annexin V-FITC/propidium iodide staining-based flow cytometric method (reference value: 0.01%); format: functional
[10] = Half life in Sprague-Dawley rat liver microsomes in presence of NADPH regenerating system by HPLC method; format: ADME
Summary of the method: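 Compound incubated with rat liver microsomes at 37 °C in buffer containing an NADPH regenerating system, sampled over time up to 3 h. Remaining parent compound was measured by HPLC and half-life derived.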

[11] = system: A549; test: Antitumor activity against human A549 cells xenografted in BALB/c nude mouse assessed as tumor growth inhibition at 30 mg/kg, ip administered every other day for 1 month measured every other day post dose relative to vehicle-treated control; format: functional; details: read-out: TGI
[12] = system: A549; test: Induction of apoptosis in human A549 cells assessed as necrotic cells at 3 nM after 24 hrs by annexin V-FITC/propidium iodide staining-based flow cytometric method (reference value: 0.03%); format: functional
[13] = Cytotoxicity against human Bel7402 cells assessed as cell viability after 48 hrs by MTT assay; format: functional, cell-based; details: Bel-7402, 48 h; summary of the method: as §3
[14] = system: A549; test: Induction of apoptosis in human A549 cells assessed as necrotic cells at 1 nM after 24 hrs by annexin V-FITC/propidium iodide staining-based flow cytometric method (reference value: 0.03%); format: functional
[15] = system: A549; test: Induction of apoptosis in human A549 cells assessed as early apoptotic cells at 1 nM after 48 hrs by annexin V-FITC/propidium iodide staining-based flow cytometric method (reference value: 1.95%); format: functional
[16] = system: A549; test: Induction of apoptosis in human A549 cells assessed as viable cells at 10 nM after 48 hrs by annexin V-FITC/propidium iodide staining-based flow cytometric method (reference value: 98.1%); format: functional; details: A549, 48 h, read-out: Activity; summary of the method: as §2
[17] = system: A549; test: Cell cycle arrest in human A549 cells assessed as decrease in cell level at G1 phase at 1 to 10 nM after 24 to 48 hrs by propidium iodide staining-based flow cytometric analysis; format: functional
Summary of the method: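 A549 cells exposed to compound for 24, 48 or 72 h, then trypsinized and harvested. DNA stained with propidium iodide and analyzed by flow cytometry. Percentage of cells in each cell-cycle phase was quantified from the DNA histograms, with sub-G1 taken as the hypodiploid peak. Performed at least three times; representative experiments shown.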

[18] = system: A549; test: Induction of apoptosis in human A549 cells assessed as late apoptotic cells at 10 nM after 24 hrs by annexin V-FITC/propidium iodide staining-based flow cytometric method (reference value: 0.01%); format: functional
[19] = system: A549; test: Induction of apoptosis in human A549 cells assessed as necrotic cells at 1 nM after 48 hrs by annexin V-FITC/propidium iodide staining-based flow cytometric method (reference value: 0.01%); format: functional
[20] = system: A549; test: Disruption of microtubule network in human A549 cells assessed as multinucleation at 10 nM after 24 hrs by Hoechst 33342 staining-based laser scanning confocal microscopic analysis; format: cell-based
Summary of the method: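 A549 cells plated in confocal dishes and incubated with compound for 24 h. Cells were then fixed and stained, and microtubule and spindle organization was imaged by laser confocal microscopy. Experiments done five times; representative results shown.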

[21] = system: A549; test: Disruption of mitochondrial membrane potential in human A549 cells assessed as green fluorescence intensity at 10 nM after 24 hrs by JC1 staining-based flow cytometric method (reference value: 0.02%); format: functional
[22] = target: Tubulin (Sus scrofa) (UniProt P02554+P02550); test: Inhibition of [3H]-colchicine binding to porcine brain tubulin at 1 uM relative to control
Summary of the method: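 Competition with [3H]colchicine at 5 μM; test agents at 5 or 1 μM. Mean ± SD of at least three independent experiments.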

[23] = Selectivity ratio of IC50 for human BJ cells to IC50 for human A549 cells; format: ADME, cell-based; details: BJ cells versus A549 cells, read-out: Ratio IC50
Summary of the method: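 Selectivity ratio = IC50 in normal cells / IC50 in A549; IC50 values mean ± SE from dose-response curves of at least three independent experiments. HUVECs kept quiescent in endothelial cell medium with 0.5% fetal calf serum, no growth factor.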

[24] = system: A549; test: Disruption of mitochondrial membrane potential in human A549 cells at 1 to 10 nM after 24 hrs by JC1/Hoechst 33342 staining-based laser scanning confocal microscopy; format: functional, cell-based
Summary of the method: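 After 24 h compound treatment, A549 cells were incubated with JC-1 for 30 min and visualized by laser scanning confocal microscopy.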

[25] = system: A549; test: Disruption of mitochondrial membrane potential in human A549 cells assessed as green fluorescence intensity at 1 nM after 24 hrs by JC1 staining-based flow cytometric method (reference value: 0.02%); format: functional
[26] = target: Tubulin (Sus scrofa, UniProt P02554+P02550); test: Inhibition of porcine brain tubulin polymerization measured every 60 secs for 60 mins by DAPI staining-based fluorescence assay

Chain of Tubulin (Sus scrofa) (P02550 whole entry, looked up): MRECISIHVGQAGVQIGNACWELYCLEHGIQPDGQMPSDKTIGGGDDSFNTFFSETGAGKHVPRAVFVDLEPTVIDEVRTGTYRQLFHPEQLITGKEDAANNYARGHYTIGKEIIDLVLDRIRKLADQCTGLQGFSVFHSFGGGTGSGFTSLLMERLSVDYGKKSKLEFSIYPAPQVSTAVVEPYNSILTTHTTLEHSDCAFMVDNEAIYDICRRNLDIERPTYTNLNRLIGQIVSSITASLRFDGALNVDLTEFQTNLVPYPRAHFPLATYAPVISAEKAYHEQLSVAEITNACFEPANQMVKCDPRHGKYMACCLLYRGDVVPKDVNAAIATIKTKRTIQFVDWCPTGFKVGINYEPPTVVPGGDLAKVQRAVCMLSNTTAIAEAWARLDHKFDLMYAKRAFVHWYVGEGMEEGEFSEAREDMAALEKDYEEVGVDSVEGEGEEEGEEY
Chain of Tubulin (Sus scrofa) (P02554 whole entry, looked up): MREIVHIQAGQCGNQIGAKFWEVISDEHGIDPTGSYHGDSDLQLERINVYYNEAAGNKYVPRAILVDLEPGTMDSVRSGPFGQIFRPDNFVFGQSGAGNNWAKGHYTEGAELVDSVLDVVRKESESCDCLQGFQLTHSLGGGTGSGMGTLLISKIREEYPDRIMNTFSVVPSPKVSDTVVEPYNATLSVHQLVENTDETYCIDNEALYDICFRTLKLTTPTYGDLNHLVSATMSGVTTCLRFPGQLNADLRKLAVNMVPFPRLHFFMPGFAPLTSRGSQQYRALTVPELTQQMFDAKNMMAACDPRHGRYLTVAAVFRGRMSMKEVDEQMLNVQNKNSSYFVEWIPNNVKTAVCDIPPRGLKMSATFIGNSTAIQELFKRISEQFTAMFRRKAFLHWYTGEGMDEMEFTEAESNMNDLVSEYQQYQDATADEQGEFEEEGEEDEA

remaining at 1 h [1]: 80.5%
remaining at 0.5 h [6]: 85.6%
half-life [10]: 2.62 h
inhibition [22]: 82%
IC50 [26]: 2680 nM
Compound: COc1ccc2c(/C=C(\C)C(=O)c3cc(OC)c(OC)c(OC)c3)c[nH]c2c1
IC50 [2]: 8920 nM
viability at 0.001 µM [3]: 83.7%
IC50 [4]: 6 nM
Activity [5]: 2.69%
Activity [7]: 33.4%
Activity [8]: 28.6%
Activity [9]: 70.2%
inhibition in vivo at 30 mg/kg [11]: 66.1%
Activity [12]: 1.07%
IC50 [13]: 9 nM
Activity [14]: 1.45%
Activity [15]: 18.9%
viability at 0.01 µM [16]: 15.6%
Activity [17]: Active
Activity [18]: 12.41%
Activity [19]: 1.52%
Activity [20]: Active
Activity [21]: 57.2%
selectivity ratio [23]: 2970
Activity [24]: Active
Activity [25]: 1.78%

Reference: ChEMBL document CHEMBL3817728, “Synthesis, Evaluation, and Mechanism Study of Novel Indole-Chalcone Derivatives Exerting Effective Antitumor Activity Through Microtubule Destabilization in Vitro and in Vivo” (J Med Chem, 2016)
